“Also recorded” adds a separate entry of the source.
Assay: Safety and tolerability in iMATRIX-cobi Phase I/II study
Format: in vivo, human
Outline: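 Patients aged 6 months to <30 years with relapsed/refractory solid tumors with MAPK pathway involvement. Oral test compound (20-mg tablet or suspension, with/without food) on Days 1–21 of 28-day cycles. Cumulative weekly weight-based dose rounded to 20 mg, capped at 60 mg/day. Rolling 6 escalation in cohorts of 3–6. Eye exams including OCT at baseline, cycle 1 Days 8/15, and each later cycle Day 1. All dosed patients evaluated.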

O=C(c1ccc(F)c(F)c1Nc1ccc(I)cc1F)N1CC(O)([C@@H]2CCCCN2)C1 [cobimetinib]
Treatment-related AE: Decreased appetite, G1 (Dose expansion (n = 12)): 1 (8) n (%)
Treatment-related AE: Decreased appetite, G2 (Dose expansion (n = 12)): 0 n (%)
Treatment-related AE: Decreased appetite, G3 (Dose expansion (n = 12)): 0 n (%)
Treatment-related AE: Decreased appetite, G4 (Dose expansion (n = 12)): 0 n (%)
Treatment-related AE: Dermatitis acneiform, G1 (Dose expansion (n = 12)): 1 (8) n (%)
Treatment-related AE: Dermatitis acneiform, G2 (Dose expansion (n = 12)): 0 n (%)
Treatment-related AE: Dermatitis acneiform, G3 (Dose expansion (n = 12)): 0 n (%)
Treatment-related AE: Dermatitis acneiform, G4 (Dose expansion (n = 12)): 0 n (%)
Treatment-related AE: Diarrhea, G1 (Dose expansion (n = 12)): 4 (33) n (%)
Treatment-related AE: Diarrhea, G2 (Dose expansion (n = 12)): 0 n (%)
Treatment-related AE: Diarrhea, G3 (Dose expansion (n = 12)): 0 n (%)
Treatment-related AE: Diarrhea, G4 (Dose expansion (n = 12)): 0 n (%)
Treatment-related AE: Dry skin, G1 (Dose expansion (n = 12)): 1 (8) n (%)
Treatment-related AE: Dry skin, G2 (Dose expansion (n = 12)): 0 n (%)
Treatment-related AE: Dry skin, G3 (Dose expansion (n = 12)): 0 n (%)
Treatment-related AE: Dry skin, G4 (Dose expansion (n = 12)): 0 n (%)
Treatment-related AE: Encephalopathy, G1 (Dose expansion (n = 12)): 0 n (%)
Treatment-related AE: Encephalopathy, G2 (Dose expansion (n = 12)): 0 n (%)
Treatment-related AE: Encephalopathy, G3 (Dose expansion (n = 12)): 0 n (%)
Treatment-related AE: Encephalopathy, G4 (Dose expansion (n = 12)): 1 (8) n (%)
Treatment-related AE: Erythema, G1 (Dose expansion (n = 12)): 0 n (%)
Treatment-related AE: Erythema, G2 (Dose expansion (n = 12)): 0 n (%)
Treatment-related AE: Erythema, G3 (Dose expansion (n = 12)): 0 n (%)
Treatment-related AE: Erythema, G4 (Dose expansion (n = 12)): 0 n (%)
Treatment-related AE: Fatigue, G1 (Dose expansion (n = 12)): 2 (17) n (%)
Treatment-related AE: Fatigue, G2 (Dose expansion (n = 12)): 0 n (%)
Treatment-related AE: Fatigue, G3 (Dose expansion (n = 12)): 0 n (%)
Treatment-related AE: Fatigue, G4 (Dose expansion (n = 12)): 0 n (%)
Treatment-related AE: Headache, G1 (Dose expansion (n = 12)): 1 (8) n (%)
Treatment-related AE: Headache, G2 (Dose expansion (n = 12)): 0 n (%)
Treatment-related AE: Headache, G3 (Dose expansion (n = 12)): 0 n (%)
Treatment-related AE: Headache, G4 (Dose expansion (n = 12)): 0 n (%)
Treatment-related AE: Nausea, G1 (Dose expansion (n = 12)): 1 (8) n (%)
Treatment-related AE: Nausea, G2 (Dose expansion (n = 12)): 0 n (%)
Treatment-related AE: Nausea, G3 (Dose expansion (n = 12)): 0 n (%)
Treatment-related AE: Nausea, G4 (Dose expansion (n = 12)): 0 n (%)
Treatment-related AE: Paronychia, G1 (Dose expansion (n = 12)): 0 n (%)
Treatment-related AE: Paronychia, G2 (Dose expansion (n = 12)): 0 n (%)
Treatment-related AE: Paronychia, G3 (Dose expansion (n = 12)): 0 n (%)
Treatment-related AE: Paronychia, G4 (Dose expansion (n = 12)): 0 n (%)
Treatment-related AE: Rash, G1 (Dose expansion (n = 12)): 0 n (%)
Treatment-related AE: Rash, G2 (Dose expansion (n = 12)): 1 (8) n (%)
Treatment-related AE: Rash, G3 (Dose expansion (n = 12)): 0 n (%)
Treatment-related AE: Rash, G4 (Dose expansion (n = 12)): 0 n (%)
Treatment-related AE: Transaminases increased, G1 (Dose expansion (n = 12)): 0 n (%)
Treatment-related AE: Transaminases increased, G2 (Dose expansion (n = 12)): 0 n (%)
Treatment-related AE: Transaminases increased, G3 (Dose expansion (n = 12)): 0 n (%)
Treatment-related AE: Transaminases increased, G4 (Dose expansion (n = 12)): 0 n (%)
Treatment-related AE: Vomiting, G1 (Dose expansion (n = 12)): 4 (33) n (%)
Treatment-related AE: Vomiting, G2 (Dose expansion (n = 12)): 0 n (%)
Treatment-related AE: Vomiting, G3 (Dose expansion (n = 12)): 0 n (%)
Treatment-related AE: Vomiting, G4 (Dose expansion (n = 12)): 0 n (%)
Treatment-related AE: Weight increased, G1 (Dose expansion (n = 12)): 0 n (%)
Treatment-related AE: Weight increased, G2 (Dose expansion (n = 12)): 0 n (%)
Treatment-related AE: Weight increased, G3 (Dose expansion (n = 12)): 1 (8) n (%)
Treatment-related AE: Weight increased, G4 (Dose expansion (n = 12)): 0 n (%)
AESI aspartate aminotransferase increased (dose escalation suspension): 12%
AESI epistaxis (dose escalation suspension): 12%
AESI aspartate aminotransferase increased (dose escalation tablet): 6%
AESI epistaxis (dose escalation tablet): 17%
Deaths on study (eleven deaths, all due to PD): 20%
AESI aspartate aminotransferase increased (expansion): 17%
AESI creatine phosphokinase increased (expansion): 17%
Adverse events of special interest (AESI) (expansion): 50%
TRAEs leading to cobimetinib withdrawal (expansion): 8%
TRAEs leading to cobimetinib withdrawal (overall, six patients): 11%
Patients with DLTs (six patients, dose escalation, cycle 1): 11%
Adverse events of special interest (AESI) (suspension dose escalation): 50%
TRAEs leading to cobimetinib withdrawal (suspension dose escalation): 15%
TRAEs leading to cobimetinib withdrawal (events) (suspension dose escalation, 1.0 mg/kg): grade 2 epitheliopathy/keratitis
TRAEs leading to cobimetinib withdrawal (events) (suspension dose escalation, 1.33 mg/kg): grade 4 chorioretinopathy; also recorded: grade 2 ECG QT prolonged; also recorded: grade 1 serous retinal detachment
Pediatric recommended Phase II dose (RP2D), suspension (suspension, Days 1–21 of 28-day cycle): 1.0 mg/kg
TRAEs leading to cobimetinib withdrawal (tablet dose escalation): 6%
TRAEs leading to cobimetinib withdrawal (events) (tablet dose escalation, 1.0 mg/kg): grade 2 retinal detachment
Pediatric recommended Phase II dose (RP2D), tablet (tablet, Days 1–21 of 28-day cycle): 0.8 mg/kg

Source: PMC9217999 (Targeted Oncology, 2022)
